Laboratory results from ChEMBL document CHEMBL2202989, “New adamantane phenylalkylamines with σ-receptor binding affinity and anticancer activity, associated with putative antagonism of neuropathic pain” (J Med Chem, 2012).

Tests used:
[1] = test system: HCT-116; assay: Growth inhibition of human HCT116 cells after 48 hrs by SRB assay; assay type: functional; settings: HCT-116, 48 h
In short: (§1)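 Cells grown in RPMI 1640 with 5% heat-inactivated FCS, 2 mM L-glutamine and antibiotics, 37 °C, 5% CO2. Seeded at 3500–30000 cells/well and left 24 h before dosing. DMSO solutions added at 10-fold dilutions from 100 to 0.01 μM for 48 h. Cells TCA-fixed and SRB-stained, absorbance read at 540 nm; GI50 derived against the time-zero plate.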

[2] = test system: BXPC-3; assay: Growth inhibition of human BxPC3 cells after 48 hrs by SRB assay; assay type: functional; settings: BXPC-3, 48 h; in short: as §1
[3] = test system: U-251; assay: Growth inhibition of human U251 cells after 48 hrs by SRB assay; assay type: functional; settings: U-251, 48 h; for CC50: read-out: LC50 (the source's name); in short: as §1
[4] = test system: SK-HEP1; assay: Growth inhibition of human SKHEP1 cells after 48 hrs by SRB assay; assay type: functional; settings: SK-HEP1, 48 h; for CC50: read-out: LC50 (the source's name); in short: as §1
[5] = test system: DU-145; assay: Growth inhibition of human DU145 cells after 48 hrs by SRB assay; assay type: functional; settings: DU-145, 48 h; for CC50: read-out: LC50 (the source's name); in short: as §1
[6] = (§2) Growth inhibition of human NHDF cells after 48 hrs by SRB assay; assay type: cell-based; settings: NHDF cells; in short: as §1
[7] = test system: NHDF; assay: as §2; assay type: cell-based; settings: nhdf, 48 h; in short: as §1
[8] = Growth inhibition of human MSC cells after 48 hrs by SRB assay; assay type: cell-based; in short: as §1
[9] = test system: MCF7; assay: Growth inhibition of human MCF7 cells after 48 hrs by SRB assay; assay type: functional; settings: MCF7, 48 h; for CC50: read-out: LC50 (the source's name); in short: as §1
[10] = test system: HCT-15; assay: Growth inhibition of human HCT15 cells after 48 hrs by SRB assay; assay type: functional; settings: HCT-15, 48 h; for CC50: read-out: LC50 (the source's name); in short: as §1
[11] = test system: PC-3; assay: Growth inhibition of human PC3 cells after 48 hrs by SRB assay; assay type: functional; settings: PC-3, 48 h; for CC50: read-out: LC50 (the source's name); in short: as §1
[12] = (§3) Growth inhibition of human HUVEC cells after 48 hrs by SRB assay; assay type: cell-based; settings: HUVEC cells; in short: as §1
[13] = test system: HUVEC; assay: as §3; assay type: cell-based; settings: huvec, 48 h; in short: as §1
[14] = test system: OVCAR-5; assay: Growth inhibition of human OVCAR5 cells after 48 hrs by SRB assay; assay type: functional; settings: OVCAR-5, 48 h; for CC50: read-out: LC50 (the source's name); in short: as §1
[15] = test system: IGROV-1; assay: Growth inhibition of human IGROV1 cells after 48 hrs by SRB assay; assay type: functional; settings: IGROV-1, 48 h; for CC50: read-out: LC50 (the source's name); in short: as §1
[16] = test system: MIA PaCa-2; assay: Growth inhibition of human MIAPaCa2 cells after 48 hrs by SRB assay; assay type: functional; settings: MIA PaCa-2, 48 h; for CC50: read-out: LC50 (the source's name); in short: as §1
[17] = Displacement of [3H]1,3-di-otolylguanidine from sigma 2 receptor in rat cerebral cortex membranes; assay type: cell membranes, Membrane
In short: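 Rat cerebral cortex membranes incubated with 5 nM [3H]DTG plus 300 nM (+)-pentazocine to mask σ1 sites, together with a range of test concentrations, 2 h at 22 °C in Tris-HCl, pH 7.4. Nonspecific binding defined with 10 μM haloperidol.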

[18] = test system: HL-60(TB); assay: Growth inhibition of human HL-60(TB) cells after 48 hrs by SRB assay; assay type: functional; settings: HL-60, 48 h
In short: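 Cells kept in RPMI 1640 with 5% FCS at 37 °C, 5% CO2, and seeded 24 h before dosing. Compound given from DMSO at 10-fold dilutions, 100 to 0.01 μM, for 48 h. Cells fixed with TCA, stained with SRB, absorbance read at 540 nm. GI50 taken from a time-zero plate.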

[19] = target: Sigma non-opioid intracellular receptor 1 (Homo sapiens, UniProt Q99720); assay: Displacement of [3H]-(+)-pentazocine from sigma 1 receptor in human Jurkat cell membrane; assay type: cell membranes
In short: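 Jurkat cell membranes incubated with 8 nM [3H](+)-pentazocine and a range of test concentrations for 2 h at 22 °C in Tris-HCl buffer, pH 7.4. Nonspecific binding defined with 10 μM haloperidol. Run in triplicate.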

[20] = read-out: LC50 (the source's name)

Chain of Sigma non-opioid intracellular receptor 1 (Q99720 whole entry): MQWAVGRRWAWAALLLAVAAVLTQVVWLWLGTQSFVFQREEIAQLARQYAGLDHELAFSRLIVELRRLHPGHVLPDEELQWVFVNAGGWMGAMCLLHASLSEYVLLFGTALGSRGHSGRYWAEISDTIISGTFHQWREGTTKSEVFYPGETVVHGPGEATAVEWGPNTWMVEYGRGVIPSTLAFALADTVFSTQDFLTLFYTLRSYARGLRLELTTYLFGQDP

| SMILES | GI50 [2] | LC50 [2] | TGI [2] | GI50 [3] | TGI [3] | CC50 [3] | GI50 [4] | TGI [4] | CC50 [4] | GI50 at 48 h [6] | LC50 [7] | TGI [7] | TGI [8] | GI50 [9] | TGI [9] | CC50 [9] | GI50 [10] | TGI [10] | CC50 [10] | GI50 [11] | further results |
| --- | --- | --- | --- | --- | --- | --- | --- | --- | --- | --- | --- | --- | --- | --- | --- | --- | --- | --- | --- | --- | --- |
| CCN1CCN(CCCc2ccc(C(c3ccccc3)C34CC5CC(CC(C5)C3)C4)cc2)CC1 (stereo not drawn) | 5.3 µM | 100 nM | 10.6 µM | 4.29 µM | 6.69 µM | 9.09 nM | 3.41 µM | 6.01 µM | 8.61 nM | 5.04 µM | 100 µM | 36.6 µM | 8.69 µM | 3.05 µM | 5.87 µM | 8.61 nM | 4.09 µM | 7.64 µM | 47.3 nM | 4.79 µM | GI50 [1]: 3.29 µM; TGI [1]: 5.9 µM; CC50 [1, 20]: 8.52 nM; GI50 [5]: 5.33 µM; TGI [5]: 8.5 µM; CC50 [5]: 11.7 nM; TGI [11]: 7.84 µM; CC50 [11]: 10.9 nM; GI50 at 48 h [12]: 4.07 µM; LC50 [13]: 9.4 µM; TGI [13]: 6.73 µM |
| CCN1CCN(CCc2ccc(C(c3ccccc3)C34CC5CC(CC(C5)C3)C4)cc2)CC1 (stereo not drawn) | 8.35 µM | 89.8 nM | 45.2 µM | 3.54 µM | 6.19 µM | 8.47 nM | 4.14 µM | 7.66 µM | 100 nM | 7.31 µM | 100 µM | 83.6 µM | 2.93 µM | 3.9 µM | 8.5 µM | 97.1 nM | 5.64 µM | 17.2 µM | 100 nM | 4.83 µM | GI50 [14]: 28.1 µM; TGI [14]: 53.8 µM; CC50 [14]: 68.5 nM; GI50 [15]: 4.49 µM; TGI [15]: 9.83 µM; CC50 [15]: 96.8 nM; TGI [11]: 9.53 µM; CC50 [11]: 86.7 nM; GI50 [16]: 20.9 µM; TGI [16]: 49.2 µM; CC50 [16]: 77.5 nM; GI50 at 48 h [12]: 5.1 µM; LC50 [13]: 9.62 µM; TGI [13]: 7.36 µM |
| c1ccc(C(c2ccc(CCN3CCCCC3)cc2)C23CC4CC(CC(C4)C2)C3)cc1 (stereo not drawn) | 64.7 µM | 100 nM | 100 µM | 24.8 µM | 55.8 µM | 86.7 nM | 8.61 µM | 58.2 µM | 100 nM | 18.6 µM | 99.34 µM | 59 µM | 18.3 µM | 6.93 µM | 42.4 µM | 98.5 nM | 9.12 µM | 43.7 µM | 82 nM | 11.6 µM | GI50 [14]: 37.3 µM; TGI [14]: 67.8 µM; CC50 [14]: 97.7 nM; GI50 [15]: 17.7 µM; TGI [15]: 43.7 µM; CC50 [15]: 68.7 nM; TGI [11]: 41.2 µM; CC50 [11]: 92 nM; GI50 [16]: 35.5 µM; TGI [16]: 63.3 µM; CC50 [16]: 91.1 nM; GI50 at 48 h [12]: 5.31 µM; LC50 [13]: 100 µM; TGI [13]: 9.33 µM |
| CN1CCN(Cc2ccc(C(c3ccccc3)C34CC5CC(CC(C5)C3)C4)cc2)CC1 (stereo not drawn) | 4.83 µM | 9.13 nM | 6.98 µM | 3.62 µM | 6.55 µM | 9.47 nM | 3.35 µM | 5.97 µM | 8.59 nM | 5.12 µM | 100 µM | 10.4 µM | 4.44 µM | 2.25 µM | 5.29 µM | 8.33 nM | 3.5 µM | 6.3 µM | 9.1 nM | 3.55 µM | GI50 [14]: 5.31 µM; TGI [14]: 19.7 µM; CC50 [14]: 57.7 nM; GI50 [5]: 3.01 µM; TGI [5]: 6.41 µM; CC50 [5]: 9.08 nM; IC50 [17]: 110 nM; GI50 [18]: 4.63 nM; TGI [18]: 9.14 nM; CC50 [18, 20]: 100 nM; IC50 [19]: 5.2 nM; TGI [11]: 6.25 µM; CC50 [11]: 68.5 nM; GI50 [16]: 3.61 µM; TGI [16]: 6.34 µM; CC50 [16]: 9.06 nM; GI50 at 48 h [12]: 4.12 µM; LC50 [13]: 100 µM; TGI [13]: 7.3 µM |
